{"source": "ChEMBL document CHEMBL4316649", "about": "“The Mosaic of Rottlerin: The Sequel” (J Nat Prod, 2019)", "key": {"Staphylococcus aureus": {"system": "Staphylococcus aureus", "assay": "Antibacterial activity against Staphylococcus aureus measured after 24 hrs", "type": "functional", "procedure,_shortened": "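Broth microdilution in TSB. Overnight 37 °C culture from a single colony, washed twice by centrifugation/resuspension in TSB, set to OD600 0.1 (10⁸ CFU/mL), then diluted to 10⁵ CFU/mL. Bacteria added 3:1 to serially diluted compound (DMSO stock diluted in water). Incubated 37 °C, 24 h; OD600 read. MIC = lowest concentration giving OD like the no-bacteria control. Triplicate, three independent experiments.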"}, "[1]": {"assay": "Drug metabolism in DMSO-d6 assessed as isorottlerin formation measured after 2 hrs at 100 degC by 1H NMR analysis"}, "[2]": {"assay": "Stability of the compound in toluene under room temperature by 1H NMR-spectroscopic analysis", "type": "physicochemical"}, "[3]": {"assay": "Drug metabolism in DMSO-d6 assessed as 6-(3-Acetyl-2,4,6-trihydroxy-5-methylbenzyl)-5-hydroxy-2,2-dimethyl-8-phenyl-8,9-dihydro-2H,10H-pyrano[2,3-f]-chromen-10-one formation measured after 2 hrs at 100 degC by 1H NMR analysis"}, "[4]": {"assay": "Drug metabolism in DMSO-d6 assessed as isorottlerin formation measured after 2 months at room temperature by HSQC analysis"}, "[5]": {"assay": "Drug metabolism in DMSO-d6 assessed as 6-(3-Acetyl-2,4,6-trihydroxy-5-methylbenzyl)-5-hydroxy-2,2-dimethyl-8-phenyl-8,9-dihydro-2H,10H-pyrano[2,3-f]-chromen-10-one formation measured after 2 months at room temperature by RP-HPLC analysis"}, "[6]": {"assay": "Stability of the compound in CHCl3 under room temperature by 1H NMR-spectroscopic analysis", "type": "physicochemical"}, "[7]": {"assay": "Stability of the compound in acetone under room temperature by 1H NMR-spectroscopic analysis", "type": "physicochemical"}, "[8]": {"assay": "Stability of the compound in DMSO-d6 measured after 2 months at room temperature by 1H NMR-spectroscopic analysis", "type": "physicochemical", "conditions": "1461 h"}, "[9]": {"assay": "Stability of the compound in MeCN under room temperature by 1H NMR-spectroscopic analysis", "type": "physicochemical"}, "[10]": {"assay": "Drug metabolism in DMSO-d6 assessed as isorottlerin formation measured after 2 months at room temperature by RP-HPLC analysis"}, "[11]": {"assay": "Stability of the compound in MeCN under intense heating condition by 1H NMR-spectroscopic analysis", "type": "physicochemical"}, "[12]": {"assay": "Stability of the compound in acetone under intense heating condition by 1H NMR-spectroscopic analysis", "type": "physicochemical"}, "[13]": {"assay": "Drug metabolism in DMSO-d6 assessed as 6-(3-Acetyl-2,4,6-trihydroxy-5-methylbenzyl)-5-hydroxy-2,2-dimethyl-8-phenyl-8,9-dihydro-2H,10H-pyrano[2,3-f]-chromen-10-one formation measured after 2 months at room temperature by HSQC analysis"}, "[14]": {"assay": "Stability of the compound in toluene under intense heating condition by 1H NMR-spectroscopic analysis", "type": "physicochemical"}, "[15]": {"assay": "Stability of the compound in CHCl3 under intense heating condition by 1H NMR-spectroscopic analysis", "type": "physicochemical"}}, "data": [{"compound": "CC(=O)c1c(O)c(C)c(O)c(Cc2c3c(c(O)c4c2OC(c2ccccc2)CC4=O)C=CC(C)(C)O3)c1O", "note": "(stereo unspecified)", "values": [{"measurement": "MIC", "setting": "Staphylococcus aureus", "result": "> 125", "unit": "µM"}]}, {"compound": "CC1(C)C=Cc2c(O)c(Cc3c(O)cc(O)cc3O)c(O)c(C(=O)/C=C/c3ccccc3)c2O1", "values": [{"measurement": "MIC", "setting": "Staphylococcus aureus", "result": 15.6, "unit": "µM"}]}, {"compound": "CC(=O)c1c(O)c(C)c(O)c(Cc2c(O)c3c(c4c2OC(c2ccccc2)CC4=O)OC(C)(C)C=C3)c1O", "note": "(stereo unspecified)", "values": [{"measurement": "MIC", "setting": "Staphylococcus aureus", "result": "> 125", "unit": "µM"}]}, {"compound": "Cc1cc(O)cc(O)c1Cc1c(O)c2c(c(C(=O)/C=C/c3ccccc3)c1O)OC(C)(C)C=C2", "values": [{"measurement": "MIC", "setting": "Staphylococcus aureus", "result": 7.8, "unit": "µM"}]}, {"compound": "CC(=O)c1c(O)cc(O)c(Cc2c(O)c3c(c(C(=O)/C=C/c4ccccc4)c2O)OC(C)(C)C=C3)c1O", "values": [{"measurement": "MIC", "setting": "Staphylococcus aureus", "result": 7.8, "unit": "µM"}]}, {"compound": "CCC(=O)C1=C(O)C(C)(C)C(O)=C(Cc2c(O)c3c(c(C(=O)CC)c2O)OC(C)(C)C=C3)C1=O", "note": "[DRUMMONDIN A]", "values": [{"measurement": "MIC", "setting": "Staphylococcus aureus", "result": 1.56, "unit": "µM"}]}, {"compound": "CCC(=O)C1=C(O)C(C)(C)C(O)=C(Cc2c(O)c3c(c(C(C)=O)c2O)OC(C)(C)C=C3)C1=O", "note": "[DRUMMONDIN B]", "values": [{"measurement": "MIC", "setting": "Staphylococcus aureus", "result": 3.12, "unit": "µM"}]}, {"compound": "CC(=O)C1=C(O)C(C)(C)C(O)=C(Cc2c(O)c3c(c(C(C)=O)c2O)OC(C)(C)C=C3)C1=O", "note": "[DRUMMONDIN C]", "values": [{"measurement": "MIC", "setting": "Staphylococcus aureus", "result": 3.12, "unit": "µM"}]}, {"compound": "CC(=O)C1=C(O)C(C)(CC=C(C)C)C(O)=C(Cc2c(O)c(CC=C(C)C)c(O)c(C(C)=O)c2O)C1=O", "note": "(stereo unspecified) [DRUMMONDIN F]", "values": [{"measurement": "MIC", "setting": "Staphylococcus aureus", "result": 0.78, "unit": "µM"}]}, {"compound": "CC(=O)c1c(O)c(C)c(O)c(Cc2c(O)c3c(c(C(=O)/C=C/c4ccccc4)c2O)OC(C)(C)C=C3)c1O", "note": "[ROTTLERIN]", "values": [{"measurement": "Drug metabolism", "setting": "[1]", "result": "Metabolite detected"}, {"measurement": "Stability", "setting": "[2]", "result": "Stable"}, {"measurement": "Drug metabolism", "setting": "[3]", "result": "Metabolite detected"}, {"measurement": "Drug metabolism", "setting": "[4]", "result": "Metabolite detected"}, {"measurement": "Drug metabolism", "setting": "[5]", "result": 2, "unit": "%"}, {"measurement": "Stability", "setting": "[6]", "result": "Stable"}, {"measurement": "Stability", "setting": "[7]", "result": "Stable"}, {"measurement": "Stability", "setting": "[8]", "result": "Unstable"}, {"measurement": "Stability", "setting": "[9]", "result": "Stable"}, {"measurement": "Drug metabolism", "setting": "[10]", "result": 20, "unit": "%"}, {"measurement": "Stability", "setting": "[11]", "result": "Stable"}, {"measurement": "MIC", "setting": "Staphylococcus aureus", "result": 2, "unit": "µM"}, {"measurement": "Stability", "setting": "[12]", "result": "Stable"}, {"measurement": "Drug metabolism", "setting": "[13]", "result": "Metabolite detected"}, {"measurement": "Stability", "setting": "[14]", "result": "Stable"}, {"measurement": "Stability", "setting": "[15]", "result": "Stable"}]}, {"compound": "GENTAMICIN", "values": [{"measurement": "MIC", "setting": "Staphylococcus aureus", "result": 2, "unit": "µM"}]}]}
